Results from article PMC12056735 (RSC Advances, 2025).
Read-outs that look alike come from different tables or passages of the source.

How the values were obtained:
[1] = system: Bax; assay: ELISA for Bax in MDA-MB-231 cells; assay type: cell-based, human; settings: MDA-MB-231, 4.64 µM 7a, 72 h
[2] = system: MCF-7 cells; assay type: cell-based, human; settings: cancer cells over normal cells
[3] = system: caspase-3; assay: ELISA for caspase-3 in MDA-MB-231 cells; assay type: cell-based, human
[4] = system: Bcl-2; assay: ELISA for Bcl-2 in MDA-MB-231 cells; assay type: cell-based, human
[5] = Safety assay on normal cells, MTT assay; assay type: cell-based; settings: human, WI-38 cells (normal lung fibroblast cell line)
Summary of the method: (§1)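 MTT viability assay, run on normal WI-38 and WISH cells in parallel with MDA-MB-231 and MCF-7 breast cancer lines to judge selectivity. A series of test compounds and a reference drug were tested.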

[6] = target: VEGFR-2 (Homo sapiens, UniProt P35968); assay: biochemical
VEGFR-2, sequence (P35968 20-1356): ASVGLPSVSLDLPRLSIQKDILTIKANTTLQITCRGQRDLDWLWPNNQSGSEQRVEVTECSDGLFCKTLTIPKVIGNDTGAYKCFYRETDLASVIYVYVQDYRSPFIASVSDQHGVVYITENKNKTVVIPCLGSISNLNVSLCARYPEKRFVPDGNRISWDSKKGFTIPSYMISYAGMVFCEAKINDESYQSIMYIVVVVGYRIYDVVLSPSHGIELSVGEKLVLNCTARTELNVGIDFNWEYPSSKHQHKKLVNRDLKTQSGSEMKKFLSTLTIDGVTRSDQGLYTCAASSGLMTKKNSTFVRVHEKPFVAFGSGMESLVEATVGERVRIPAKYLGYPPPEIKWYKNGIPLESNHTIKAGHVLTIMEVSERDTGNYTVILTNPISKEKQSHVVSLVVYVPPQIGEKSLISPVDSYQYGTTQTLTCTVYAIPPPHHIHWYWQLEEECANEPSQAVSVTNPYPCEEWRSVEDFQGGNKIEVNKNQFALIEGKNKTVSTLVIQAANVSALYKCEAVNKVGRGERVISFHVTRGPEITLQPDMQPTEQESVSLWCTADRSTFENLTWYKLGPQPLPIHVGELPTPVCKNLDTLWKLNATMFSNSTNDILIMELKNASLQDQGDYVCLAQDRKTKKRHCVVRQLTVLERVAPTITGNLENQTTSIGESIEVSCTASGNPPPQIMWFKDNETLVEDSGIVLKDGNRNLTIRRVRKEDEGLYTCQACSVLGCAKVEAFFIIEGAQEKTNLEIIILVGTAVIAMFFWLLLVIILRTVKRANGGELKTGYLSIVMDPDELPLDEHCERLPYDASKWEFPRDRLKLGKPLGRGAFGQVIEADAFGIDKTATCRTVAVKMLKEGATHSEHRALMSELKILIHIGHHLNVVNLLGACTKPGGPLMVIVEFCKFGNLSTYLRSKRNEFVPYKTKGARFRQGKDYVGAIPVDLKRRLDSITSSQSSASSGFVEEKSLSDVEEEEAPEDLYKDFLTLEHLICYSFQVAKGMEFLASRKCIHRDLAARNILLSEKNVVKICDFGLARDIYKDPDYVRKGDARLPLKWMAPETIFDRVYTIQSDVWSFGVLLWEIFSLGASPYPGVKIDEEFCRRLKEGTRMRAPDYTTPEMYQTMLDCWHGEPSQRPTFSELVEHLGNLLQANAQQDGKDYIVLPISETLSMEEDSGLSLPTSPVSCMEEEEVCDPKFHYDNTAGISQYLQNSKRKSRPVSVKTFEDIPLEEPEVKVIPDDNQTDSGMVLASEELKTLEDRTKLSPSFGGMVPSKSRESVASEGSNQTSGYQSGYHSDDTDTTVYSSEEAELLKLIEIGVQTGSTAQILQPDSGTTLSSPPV

[7] = system: MDA-MB-231 cells; assay: Apoptosis analysis, Annexin V-FITC/PI flow cytometry; assay type: cell-based, human
Summary of the method: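 Annexin V-FITC/PI flow cytometry on MDA-MB-231 cells exposed to test compound. Percentages of viable, early apoptotic, late apoptotic and necrotic cells are compared against an untreated control group of the same cells.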

[8] = system: MDA-MB-231 cells; assay: Cell cycle analysis, flow cytometry; assay type: cell-based, human; settings: MDA-MB-231, 4.64 µM 7a, 48 h
[9] = Safety assay on normal cells, MTT assay; assay type: cell-based; settings: human, WISH cells (normal amnion cell line)
Summary of the method: as §1

[10] = system: MDA-MB-231 cells; assay type: cell-based, human; settings: cancer cells over normal cells
[11] = system: HCT-116; settings: cited from earlier work
[12] = system: MCF-7; settings: read-out: IC50 against MCF-7; cited from earlier work
[13] = MDA-MB-231, 4.64 µM 7a, 72 h, ELISA

For `CC(=O)c1nn(-c2ccccc2Cl)/c(=N/N=C(\C)c2ccc(NC(=O)c3cccnc3)cc2)s1` [Compound 7a, N-(4-((E)-1-(((Z)-5-Acetyl-3-(2-chlorophenyl)-1,3,4-thiadiazol-2(3H)-ylidene)hydrazono)ethyl)phenyl)nicotinamide], the Bax conc. [1] was 394.72, the “Selectivity index (SI) for MCF-7” value [2] was 8.14 and the Caspase-3 conc. [3, 13] was 441.93. The “Caspase-3 FLD” value ([3]; fold vs control MDA-MB-231 (FLD = 1), upregulated) was 8.2 fold, the Bcl-2 conc. [4, 13] was 1.53 and the “Bcl-2 FLD” value ([4]; fold vs control MDA-MB-231 (FLD = 1), downregulated) was 3.68 fold. It also gave an IC50 at 24 h [5] of 73.6 ± 3.8 µM, an IC50 [6] of 0.095 ± 0.05 µM and a viability at 4.64 µM ([7]; Homo sapiens, MDA-MB-231, 48 h, read-out: Viable cells) of 50%. The Early apoptosis ([7]; MDA-MB-231, 4.64 µM 7a, 48 h) was 1.06%, the Late apoptosis ([7]; MDA-MB-231, 4.64 µM 7a, 48 h) was 44.01% and the Necrosis ([7]; MDA-MB-231, 4.64 µM 7a, 48 h) was 4.94%. For the same compound, the “Cell cycle distribution, G0/G1” value [8] was 33%, the “Cell cycle distribution, G2/M” value [8] was 8% and the “Cell cycle distribution, S” value [8] was 59%. The IC50 at 24 h [9] was 57.7 ± 3.3 µM and the “Selectivity index (SI) for MDA-MB-231” value [10] was 15.86.

In the case of `CNC(=O)c1cc(Oc2ccc(NC(=O)Nc3ccc(Cl)c(C(F)(F)F)c3)cc2)ccn1` [Sorafenib], the IC50 at 24 h [5] is given as 10.6 ± 0.8 µM, the IC50 ([11]; read-out: IC50 against HCT-116) is given as 9.3 µM and the IC50 ([11]; read-out: IC50 against HCT-116 cells) is given as 7.28 µM. The IC50 at 24 h [9] was 13.4 ± 1.1 µM and the IC50 [12] was 6.72 µM.
